# EBI2 block: EBI2 (human) antagonism; P32249; inhibition, % at 5 µM; EBI2 beta-arrestin recruitment, luminescence, 7a,25-OHC stimulated; 0.81% of 360,000 active; in the data active = inhibition above about 38%;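 also: enzyme fragment complementation signal reports receptor beta-arrestin coupling in cells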
# Target sequence (P32249 whole entry, looked up, the tested form may be a part): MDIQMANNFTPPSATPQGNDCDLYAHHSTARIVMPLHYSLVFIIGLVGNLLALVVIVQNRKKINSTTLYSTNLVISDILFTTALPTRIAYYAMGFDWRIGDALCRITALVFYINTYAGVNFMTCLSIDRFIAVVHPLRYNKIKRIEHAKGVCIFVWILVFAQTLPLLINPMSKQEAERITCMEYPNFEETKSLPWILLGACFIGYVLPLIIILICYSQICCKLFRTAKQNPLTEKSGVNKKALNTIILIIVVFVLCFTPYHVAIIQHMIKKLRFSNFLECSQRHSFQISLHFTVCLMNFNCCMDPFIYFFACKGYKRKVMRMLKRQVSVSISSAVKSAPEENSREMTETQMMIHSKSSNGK
# MPTP block: inhibitors of mitochondrial permeability transition pore; isolated mouse mitochondria, Ca2+ swelling absorbance, 30 min; inhibition, % at 10 µM; 1.4% of 360,000 active;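 active = inhibition of 50% or more, scaled per plate between neutral and stimulator controls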
# NR3A LBD binder: NR3A (human) ligand-binding domain modulation | Tm shift relative to glycine control, % at 25 µM | AID 1259313 | 2.5% of 340,000 active | NR3A LBD differential scanning fluorimetry, Tm shift; 0% = protein alone, 100% = glycine-bound protein;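 active = melting temperature shift of at least 10% of the positive control shift, at one fixed dose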
# SENP1 FRET inh: inhibitors of human SENP1 SUMO protease catalytic domain; Q9P0U3; recombinant SENP1 catalytic domain, CyPet-SUMO1-YPet FRET cleavage; inhibition, % at 10 µM; 0.21% of 360,000 active; AID 624204;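 active = inhibition at least 30% at 10 µM, raw YFP signal under a set limit, fluorescence ratio 0.5 to 1.5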
# Target sequence (Q9P0U3 419-644 limits assumed): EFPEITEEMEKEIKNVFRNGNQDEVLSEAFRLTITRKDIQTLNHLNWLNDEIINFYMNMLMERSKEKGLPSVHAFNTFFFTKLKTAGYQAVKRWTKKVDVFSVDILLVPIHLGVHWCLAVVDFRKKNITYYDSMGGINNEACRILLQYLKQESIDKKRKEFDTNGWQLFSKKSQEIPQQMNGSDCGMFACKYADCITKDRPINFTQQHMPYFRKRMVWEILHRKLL
#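 Test system: recombinant human SENP1 catalytic domain, His6-tagged / Medium: pH 8 Tris buffer with EDTA, NaCl, BME, BSA, NP40, catalase / Also added: SUMO1 FRET substrate flanked by Cypet and Ypet, 25 nM / Times: 50 min reaction at room temperature / Signal: FRET, CFP and YFP emission / Control set: no-enzyme low control and enzyme-plus-DMSO high control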
# EBI2 conf: EBI2 (human) antagonism, single concentration confirmation; EBI2 beta-arrestin luminescence, 7a,25-OHC antagonism; inhibition, % at 5 µM; shares compounds with EBI2 block; 29% of 2,400 active;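 active = inhibition of at least 50%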
# EBI2 ag: counter-screen for EBI2 antagonists: EBI2 agonist activity; shares compounds with EBI2 block; EBI2-expressing cells, agonist mode, luminescence, 60 min; 0% vehicle, 100% 7α,25-dihydroxycholesterol control; activation, % at 5 µM; 2,400 tested, under 10 active; AID 652000;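 active = activation of at least 50%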
# bGal counter: counter-screen for EBI2 antagonists: E. coli beta-galactosidase inhibition | shares compounds with EBI2 block | purified beta-galactosidase, luminescent Galacton Star, 15 min | inhibition, % at 5 µM | 1% of 2,400 active | AID 652176;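 active = replicate-average signal at least 3 plate SD below neutral wells, shown as high inhibition, flagging enzyme-inhibiting false positives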;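 also: higher means stronger loss of beta-gal luminescence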
# A number is an active result; n = inactive; x = no result shown. Rows were chosen to be rich in hits. Some 4.4% of all compounds tested hit in one or more screens of this group.
SMILES,EBI2 block,MPTP block,NR3A LBD binder,SENP1 FRET inh,EBI2 conf,EBI2 ag,bGal counter
O=C(COc1ccc(Cl)cc1)Nc1ccc(N2CCN(C(=O)c3ccco3)CC2)cc1,54.1,n,n,n,n,n,n
COc1ccc(Cl)cc1NC(=O)CN1CCC(n2nnc3ccccc32)CC1,n,n,n,n,x,x,x
O=[N+]([O-])/C=C\c1ccc(N2CCCC2)c(F)c1,n,n,n,n,x,x,x
COc1ccccc1N1CN(Cc2ccccc2)CNC1=S,n,n,n,n,x,x,x
CCOc1ccc(C(=O)NC2CCN(S(=O)(=O)c3ccccc3)CC2)cc1,n,n,n,n,x,x,x
CC12CN3CCN(CC(C3)/C1=N\N=C1/C3CN4CCN(C3)CC1(C)C4)C2,n,n,n,n,x,x,x
O=C(c1cc2c(ccc3ccccc32)o1)N1CCN(c2ncc(C(F)(F)F)cc2Cl)CC1,91,n,n,n,79,n,n
Cc1nn(-c2ccc(C(=O)N3CCN(S(=O)(=O)c4ccccc4C(F)(F)F)CC3)cc2)c(C)c1Cl,47,n,n,n,n,n,n
COc1ccc(N2CC(C(=O)Nc3ccc(S(=O)(=O)N4CCCC4)cc3)CC2=O)cc1 (centres undefined),50,n,n,n,n,n,n
COc1ccc2[nH]cc(CCNC(=O)Cc3ccc(Cl)cc3)c2c1,n,n,n,n,x,x,x
CC(C)CC1COC(=O)N1 (centres undefined),n,n,n,n,x,x,x
Cc1ccc(S(=O)(=O)N(C)CC(=O)OCC(=O)N2CCCC2=O)cc1,n,n,n,n,x,x,x
O=C(/C=C/c1ccccc1)N1CCN(CCN2C(=O)c3cccc4cccc(c34)C2=O)CC1,92,n,n,n,84,n,n
NC(c1csc(Nc2ccccn2)n1)c1ccccc1Cl (centres undefined),n,n,x,n,x,x,x
O=C(NNC(=O)c1ccccc1Cl)c1cc2cc(OC(F)(F)F)ccc2[nH]1,n,n,n,n,x,x,x
CCN1C(=O)S/C(=C/c2ccc(Oc3ccc([N+](=O)[O-])cn3)c(OC)c2)C1=O,n,n,n,n,x,x,x
CN(C)Cc1c(C(=O)N/N=C/c2ccoc2)nnn1-c1nonc1N,n,n,n,n,x,x,x
O=C(/C=C/c1ccc(OCCCF)cc1)N1CCN(Cc2ccccc2)CC1,88,n,n,n,50,n,n
CCOc1ccc(OCCCC(=O)N2CCN(S(=O)(=O)c3ccc(Cl)cc3)CC2)cc1,n,n,n,n,x,x,x
Nc1c(S(=O)(=O)c2ccccc2)c2nc3ccccc3nc2n1/N=C/c1ccco1,66.8,n,12.7,n,76.5,n,n
COc1ccc(N2C(=O)c3ccccc3NC2(C)C)cc1,n,n,n,n,x,x,x
N#Cc1ccc(C(=O)Nc2ccc3ccccc3c2)cc1,59.6,n,n,n,51.2,n,n
COc1ccc(C2c3ccc(O)cc3Oc3ncn4nc(-c5ccccn5)nc4c32)cc1 (centres undefined),47.3,n,n,n,n,n,n
CCN1CCN(C(=O)/C=C/c2ccc([N+](=O)[O-])cc2)CC1,74,n,n,n,n,n,n
Cc1ccccc1Cn1nnc(C(=O)Nc2cccc(C)c2C)c1N,43,n,n,n,n,n,n
SMILES,EBI2 block,MPTP block,NR3A LBD binder,SENP1 FRET inh,EBI2 conf,EBI2 ag,bGal counter
COc1ccc(OC)c(-c2csc(NC(=O)c3ccc4c(c3)OCO4)n2)c1,n,n,n,n,x,x,x
Cc1cc(C)cc(-n2c(C)cc(/C=C3\C(=N)N4N=C(CC(C)C)SC4=NC3=O)c2C)c1,n,n,n,n,x,x,x
CC(C)C1Oc2ccccc2N(CC(=O)NC2CCCCC2)C1=O (centres undefined),n,n,n,n,x,x,x
CC1=CC(C)(C)Nc2ccc(OS(=O)(=O)c3ccc(C)cc3)cc21,42,n,n,n,n,n,n
O=C(NCCCN1CCCC1=O)[C@H](CSCc1ccccc1)N1Cc2ccccc2C1=O,n,n,n,n,x,x,x
Cc1ccc(CNS(=O)(=O)c2c(C)[nH]c(=O)[nH]c2=O)cc1,n,n,n,n,x,x,x
Cc1ccc(C(=O)CNc2ccc(Cl)cc2)cc1,57,n,n,n,76,n,n
CCOc1ccc(NC(=S)NN(C)C(=S)Nc2ccc(OCC)cc2)cc1,78,n,n,n,n,n,n
CCCC(=O)Nc1ccc(-c2csc(NNC(C)=O)n2)cc1,n,n,n,n,x,x,x
CCN1CCN(C(=S)Nc2cccc(C(F)(F)F)c2)CC1,n,n,n,n,x,x,x
Cc1cc(C)c(S(=O)(=O)Nc2ccccc2-c2ccccc2)c(C)c1,57,n,n,n,n,n,n
Nc1cccc2c1C(=O)N(c1ccccc1)C2=O,n,n,n,n,x,x,x
O=C(Nc1ccc(N2CCN(C(=O)c3ccco3)CC2)c(Cl)c1)c1cc2ccccc2o1,n,n,n,n,x,x,x
O=c1[nH]c(CN2CCN(S(=O)(=O)c3ccc4ccccc4c3)CC2)nc2ccccc12,53,n,n,n,n,n,n
CCOC(=O)N1CCN(C(=O)c2cc3cc(Cl)ccc3[nH]2)CC1,93,n,n,n,73,n,n
N#Cc1cc(-c2ccc(Cl)cc2)cn(Cc2c(Cl)cccc2Cl)c1=O,45,n,n,n,n,n,n
COc1cccc2c3cccc(OC)c3c3[nH]cnc3c12,n,n,n,n,x,x,x
Cc1ccc(CN2C(=O)C(C)Nc3ncnc(N4CCN(c5ccccn5)CC4)c32)cc1 (centres undefined),53,n,n,n,n,n,49
CCCOc1ccc(C(=O)CCC(=O)OCC(=O)N2CC(=O)Nc3ccccc32)cc1,n,n,n,n,x,x,x
O=C(c1ccco1)N1CCN(c2nc(C(F)(F)F)nc3c2nnn3Cc2ccccc2)CC1,48,n,n,n,n,n,n
Cc1c(C(=O)N2CCN(CCc3ccccn3)CC2)oc2ccc(Cl)cc12,54,n,n,n,n,n,n
Cc1cc(C)c(S(=O)(=O)Nc2ccc(N(C)C)cc2)c(C)c1-n1cnnn1,65,n,n,n,n,n,n
